In the library only some 5.8% were active in any assay of this set; here they are far more common.
T cruzi growth-1: T. cruzi intracellular proliferation inhibitors, primary screen, cell-based, beta-gal Tulahuen parasites, NIH3T3 host, luminescence; T. cruzi beta-gal in NIH3T3, GalScreen luminescence, 90 h; inhibition, % at 8.34 µM; 77,000 compounds, 5.9% hits; AID 624255, 2012;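 active = mean inhibition above about 93%, with at least 55% of replicates each passing it, limit read from the data, passing the limit was not always enough; inconclusive = only one of those two conditions holds; inactive = neither condition holds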
KDM4C inh: inhibitors of GASC-1 (KDM4C) histone demethylase, primary screen, biochemical, single concentration HTS; GST-KDM4C 2-372, H3K9me3 peptide, LANCE TR-FRET; inhibition, % at 12.5 µM; 96,000 compounds, 0.15% hits; AID 720574, 2013;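 active = mean replicate inhibition above about 25%, with at least 55% of replicates also reaching it, limit read from the data, passing the limit was not always enough; inconclusive = only one of those two conditions met; inactive = neither condition met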
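material = GST-tagged GASC-1 (JMJD2C) catalytic fragment, aa 2-372 | amount = enzyme final amount 10 nM | medium = HEPES buffer, pH 7.5, plus ascorbate | also added = H3K9me3 peptide substrate, Fe(II), 2-oxoglutarate | dosing = single dose | times = 30 min demethylation and 1 h detection at room temperature | detection = LANCE TR-FRET | read-out basis = Fall in 671/618 emission ratio as inhibition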
Pf Dd2 growth: P. falciparum Dd2 growth inhibitors, primary screen, SYBR Green fluorescence, single dose replicates; 94,000 compounds, 2.3% hits; activity change, % at 10 µM; AID 1159554, 2015; 72 h; active compounds read low; in the data active = activity change below about -80%; inconclusive = no clear call, values can overlap the other calls
IDH1 R132H inh: inhibitors of IDH1 R132H reductase, primary screen, biochemical, plate reader, single point | diaphorase/resazurin fluorescence, 60 min | 70,000 compounds, 0.18% hits | inhibition, % at 10 µM | Isocitrate dehydrogenase [NADP] cytoplasmic (Homo sapiens), O75874 | AID 624101, 2012; in the data active = inhibition above about 34%; inconclusive = no clear call, values can overlap the other calls; inactive = below about 11%;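 note: 0% = DMSO and 100% = no enzyme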
Target sequence (O75874 whole entry R132H): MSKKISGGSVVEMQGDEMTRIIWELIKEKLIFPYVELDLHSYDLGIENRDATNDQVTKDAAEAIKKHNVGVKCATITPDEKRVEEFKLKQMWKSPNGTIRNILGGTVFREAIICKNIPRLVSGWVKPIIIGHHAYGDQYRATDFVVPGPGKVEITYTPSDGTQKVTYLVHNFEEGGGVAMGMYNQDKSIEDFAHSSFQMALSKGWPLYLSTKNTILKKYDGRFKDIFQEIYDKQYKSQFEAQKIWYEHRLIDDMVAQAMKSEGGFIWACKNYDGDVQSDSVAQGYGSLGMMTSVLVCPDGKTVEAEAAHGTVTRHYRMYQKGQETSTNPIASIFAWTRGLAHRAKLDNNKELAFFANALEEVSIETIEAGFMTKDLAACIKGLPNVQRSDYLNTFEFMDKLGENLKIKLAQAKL
T cruzi growth-2: T. cruzi intracellular proliferation inhibitors, confirmation, cell-based, NIH3T3 host, beta-gal parasite, luminescence, cherry-pick; inhibition, % at 8.35 µM; 5,600 compounds, 72% hits; T. cruzi beta-gal in NIH3T3, GalScreen luminescence, 90 h; shares compounds with T cruzi growth-1; AID 651739, 2012;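 active = mean replicate inhibition above about 95% and at least 55% of replicates individually reaching it, limit read from the data; inconclusive = only one of the two criteria is met; inactive = neither criterion is met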
T cruzi growth-3: inhibitors of intracellular T. cruzi replication, confirmation, NIH3T3 host cells, beta-gal parasites, cherry-pick, set 2; AID 651740, 2012; inhibition, % at 2.09 µM; shares compounds with T cruzi growth-1; 5,600 compounds, 21% hits; T. cruzi beta-gal in NIH3T3, GalScreen luminescence, 90 h;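 active = mean inhibition above about 95%, with at least 55% of replicates also reaching it, limit read from the data; inconclusive = meets just one of the two conditions; inactive = meets neither condition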;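 note: plate controls were neutral control median for no effect and positive control median for full effect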
NIH3T3 tox: cytotoxicity in mouse NIH/3T3 fibroblasts, confirmation, cytotoxicity control for T. cruzi proliferation inhibitor project, cell-based, cherry-pick, single point | 5,600 compounds, 14% hits | cytotoxicity (signal decrease), % at 8.35 µM | NIH/3T3 viability, CellTiter-Glo ATP luminescence, 90 h | AID 651742, 2012 | shares compounds with T cruzi growth-1;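 active = mean signal decrease across replicates above about 35% based on untreated-well scatter, with enough replicates individually passing, limit read from the data; inconclusive = no rule stated though some were filed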;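 note: 0% = median of neutral control wells and 100% = median of positive control wells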
NIH3T3 tox 2: NIH/3T3 fibroblast cytotoxicity, confirmation, cytotoxicity control, cell-based, cherry-pick, single point, set 2 | NIH/3T3 viability, CellTiter-Glo ATP luminescence, 90 h | inhibition, % at 24.9 µM | AID 651744, 2012 | shares compounds with T cruzi growth-1 | 5,600 compounds, 56% hits;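 active = mean loss of cell viability signal at or above a set limit, and enough replicates individually reaching it; inconclusive = meets only the mean limit or only the replicate share; inactive = meets neither condition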;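 note: 0% = median of neutral control wells and 100% = median of positive control wells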
* = called active by the depositor; ? = inconclusive; · = no result given.

SMILES	T cruzi growth-1	KDM4C inh	Pf Dd2 growth	IDH1 R132H inh	T cruzi growth-2	T cruzi growth-3	NIH3T3 tox	NIH3T3 tox 2
COc1ccc(NC(=O)N(C)C[C@H]2Oc3cc(C#CCC(C)C)ccc3S(=O)(=O)N([C@@H](C)CO)C[C@@H]2C)cc1	95.2*	1.0	-38.0	-0.3	105.9*	61.0	13.1	89.1*
Cc1ccc(-c2ccc3c(c2)O[C@H](CN(C)C(=O)C2CCC2)[C@@H](C)CN([C@H](C)CO)S3(=O)=O)cc1	56.6	-0.9	-44.0	·	·	·	·	·
CCn1c(SCC(=O)Nc2ccc(Br)c(C)c2C)nnc1-c1ccccc1C	·	·	·	-0.4	·	·	·	·
CN(C)C(=O)c1ccc(-c2ccc([C@H]3[C@H](CO)N4CCCCN(C(=O)C5CC5)C[C@@H]34)cc2)cc1	?	-0.6	-77.2	·	100.0*	79.9	-25.9	9.9
NC(=O)COc1ccc(S(=O)(=O)N2CCOCC2)cc1	·	·	·	0.1	·	·	·	·
CC(=O)N(C)C[C@@H]1Oc2cc(C#CCN(C)C)ccc2S(=O)(=O)N([C@H](C)CO)C[C@H]1C	67.3	17.3	14.5	0.6	·	·	·	·
O=C(c1cccc(F)c1)N1CC[C@@H]2[C@H]1c1cc(C#Cc3ccc(F)cc3)ccc1N[C@@H]2CO	114.3*	-2.4	-0.3	·	107.7*	91.0	-2.1	79.1*
CNC(=O)C[C@H]1CC[C@@H]2[C@@H](COc3ccc(NC(=O)c4ccc5c(c4)OCO5)cc3C(=O)N2C)O1	107.6*	-0.3	-0.2	·	-32.4	-7.7	-14.5	-5.3
C[C@@H]1CN([C@H](C)CO)S(=O)(=O)c2ccc(C#Cc3ccccc3)cc2O[C@H]1CN(C)S(=O)(=O)c1cn(C)cn1	99.5*	-1.5	-86.1*	-4.2	107.0*	37.4	66.7*	50.9*
C[C@H](CO)N1C[C@H](C)[C@H](CN(C)C(=O)Cc2ccncc2)Oc2cc(C3=CCCC3)ccc2S1(=O)=O	79.9	-0.6	-42.0	·	·	·	·	·
CSc1cccc(NC(=O)CN(C)S(=O)(=O)c2c(C)cc(C)cc2C)c1	·	·	·	0.0	·	·	·	·
C[C@@H]1CN([C@@H](C)CO)C(=O)Cc2cc(NC(=O)c3ccncc3)ccc2O[C@H]1CN(C)Cc1ccc(-c2ccccc2)cc1	109.3*	-1.8	-66.5	0.5	103.9*	111.3*	28.3	103.0*
COc1ccc(S(=O)(=O)Nc2ccc3c(c2)C(=O)N([C@H](C)CO)C[C@H](C)[C@@H](CN(C)S(=O)(=O)c2ccc(Cl)cc2)OCCCC[C@H](C)O3)cc1	93.4	-1.7	-63.7	0.3	·	·	·	·
CN(C)[C@@H]1C(=O)C(C(N)=O)C(=O)[C@@]2(O)C(=O)C3C(=O)c4c(O)ccc(Cl)c4[C@@H](O)[C@H]3C[C@@H]12 (some centres not stated)	·	·	·	0.5	·	·	·	·
Cc1ccccc1S(=O)(=O)N1CC[C@@H]2[C@@H](CO)N(C)c3ccc(-c4cccc(C#N)c4)cc3[C@@H]21	100.4*	-9.7	6.3	·	98.6*	64.1	14.1	61.4*
C[C@@H]1CN([C@H](C)CO)C(=O)Cc2cc(N(C)C)ccc2O[C@@H]1CN(C)Cc1ccc(C(F)(F)F)cc1	50.3	-1.6	4.0	-0.3	·	·	·	·
N#C[C@@H]1[C@H](c2ccc(C3=CCCCC3)cc2)[C@@H](CO)N1S(=O)(=O)c1cccc(F)c1	97.7*	0.0	-4.3	·	?	35.2	-14.5	104.3*
C[C@@H]1CN([C@@H](C)CO)C(=O)c2cc(NC(=O)Nc3ccc(F)cc3)ccc2O[C@@H](C)CCCCO[C@H]1CN(C)Cc1ccc(C(F)(F)F)cc1	109.5*	-0.4	?	-0.9	99.6*	112.2*	25.2	19.3
